How the values were obtained:
[1] = Half life in iv dosed rat by cassette studies; assay type: ADME, organism-based; conditions: in vivo
How it was run: (§1)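 Rat PK from intravenous cassette dosing, in which several compounds are given together in one IV administration, followed by plasma sampling to derive clearance, Vdss and elimination half-life.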

[2] = Volume of distribution at steady state in iv dosed rat by cassette studies; assay type: ADME, organism-based; conditions: in vivo, read-out: Vdss; how it was run: as §1
[3] = Clearance in iv dosed rat by cassette studies; assay type: ADME, organism-based; conditions: in vivo; how it was run: as §1
[4] = Half life in iv dosed rat by singleton studies; assay type: ADME, organism-based; conditions: in vivo
How it was run: (§2)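 Rat PK from intravenous singleton dosing, in which each compound is given alone IV, followed by plasma sampling to derive clearance, Vdss and elimination half-life.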

[5] = Half life in iv dosed dog by cassette studies; assay type: ADME, organism-based, Canis lupus familiaris; conditions: in vivo
How it was run: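 Dog half-life from intravenous cassette dosing, with compounds co-administered IV and plasma sampled for elimination t1/2.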

[6] = Volume of distribution at steady state in iv dosed rat by singleton studies; assay type: ADME, organism-based; conditions: in vivo, read-out: Vdss; how it was run: as §2
[7] = Clearance in iv dosed rat by singleton studies; assay type: ADME, organism-based; conditions: in vivo; how it was run: as §2
[8] = Half life in iv dosed dog by singleton studies; assay type: ADME, organism-based, Canis lupus familiaris; conditions: in vivo
How it was run: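 Dog half-life from intravenous singleton dosing, with each compound given alone IV and plasma sampled for elimination t1/2.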

[9] = Volume of distribution at steady state in Beagle dog at 0.5 mg/kg, iv; assay type: ADME, organism-based, Canis lupus familiaris; design: dose 0.5 mg/kg, route intravenous; conditions: in vivo, read-out: Vdss
How it was run: (§3)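 Single-dose pharmacokinetics in male animals, with rats being Sprague Dawley. IV dosing was 0.5 mg/kg (rat N = 2, dog N = 3). Oral dosing was 3 mg/kg (rat N = 3, dog N = 2). Plasma was sampled to derive Cmax, Tmax, AUCinf, clearance, Vdss and t1/2, and oral bioavailability (F) was calculated from the PO versus IV exposure.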

[10] = Absolute oral bioavailability in Beagle dog at 3 mg/kg; assay type: ADME, organism-based, Canis lupus familiaris; conditions: in vivo; how it was run: as §3
[11] = Clearance in Sprague-Dawley rat at 0.5 mg/kg, iv; assay type: ADME, organism-based; design: dose 0.5 mg/kg, route intravenous; conditions: in vivo; how it was run: as §3
[12] = Tmax in Beagle dog at 3 mg/kg, po; assay type: ADME, organism-based, Canis lupus familiaris; design: dose 3 mg/kg, route oral; conditions: in vivo; how it was run: as §3
[13] = Cmax in Sprague-Dawley rat at 3 mg/kg, po; assay type: ADME, organism-based; design: dose 3 mg/kg, route oral; conditions: in vivo; how it was run: as §3
[14] = Absolute oral bioavailability in Sprague-Dawley rat at 3 mg/kg; assay type: ADME, organism-based; conditions: in vivo; how it was run: as §3
[15] = Clearance in Beagle dog at 0.5 mg/kg, iv; assay type: ADME, organism-based, Canis lupus familiaris; design: dose 0.5 mg/kg, route intravenous; conditions: in vivo; how it was run: as §3
[16] = AUC (infinity) in Sprague-Dawley rat at 3 mg/kg, po; assay type: ADME, organism-based; design: dose 3 mg/kg, route oral, time infinity; conditions: plasma; how it was run: as §3
[17] = Tmax in Sprague-Dawley rat at 3 mg/kg, po; assay type: ADME, organism-based; design: dose 3 mg/kg, route oral; conditions: in vivo; how it was run: as §3
[18] = AUC (infinity) in Beagle dog at 3 mg/kg, po; assay type: ADME, organism-based, Canis lupus familiaris; design: time infinity, dose 3 mg/kg, route oral; conditions: plasma; how it was run: as §3
[19] = AUC (infinity) in Sprague-Dawley rat at 0.5 mg/kg, iv; assay type: ADME, organism-based; design: time infinity, dose 0.5 mg/kg, route intravenous; conditions: plasma; how it was run: as §3
[20] = AUC (infinity) in Beagle dog at 0.5 mg/kg, iv; assay type: ADME, organism-based, Canis lupus familiaris; design: time infinity, dose 0.5 mg/kg, route intravenous; conditions: plasma; how it was run: as §3
[21] = Cmax in Beagle dog at 3 mg/kg, po; assay type: ADME, organism-based, Canis lupus familiaris; design: dose 3 mg/kg, route oral; conditions: in vivo; how it was run: as §3
[22] = Half life in Beagle dog at 0.5 mg/kg, iv; assay type: ADME, organism-based, Canis lupus familiaris; design: dose 0.5 mg/kg, route intravenous; conditions: in vivo; how it was run: as §3
[23] = Volume of distribution at steady state in Sprague-Dawley rat at 0.5 mg/kg, iv; assay type: ADME, organism-based; design: dose 0.5 mg/kg, route intravenous; conditions: in vivo, read-out: Vdss; how it was run: as §3
[24] = Half life in Sprague-Dawley rat at 0.5 mg/kg, iv; assay type: ADME, organism-based; design: dose 0.5 mg/kg, route intravenous; conditions: in vivo; how it was run: as §3

Cc1cccn(-c2ccc(NC(=O)[C@H]3C[C@@](C)(O)CN3C(=O)Nc3ccc(Cl)cc3)c(F)c2)c1=O
half-life [1]: 1.6 h

O=C(Nc1ccc(-n2ccccc2=O)cn1)[C@H]1C[C@](O)(c2ccc(F)cc2)CN1C(=O)Nc1ccc(Cl)cc1
Vd [2]: 1.97 L/kg | half-life [1]: 1.8 h | clearance [3]: 9.44 mL/min/kg

CO[C@@H]1C[C@H](C(=O)Nc2ccc(-n3ccccc3=O)cn2)N(C(=O)Nc2ccc(Cl)cc2)C1
half-life [1]: 2 h

O=C(Nc1ccc(-n2ccccc2=O)cc1F)[C@H]1C[C@](O)(c2ccccc2)CN1C(=O)Nc1ccc(Cl)cc1
half-life [4]: 4 h

O=C(Nc1ccc(-n2ccccc2=O)cn1)[C@H]1C[C@](O)(c2ccccc2Cl)CN1C(=O)Nc1ccc(Cl)cc1
Vd [2]: 0.923 L/kg | half-life [1]: 2.9 h | half-life [5]: 0.8 h | clearance [3]: 4.16 mL/min/kg

O=C(Nc1ccc(-n2ccccc2=O)cn1)[C@H]1C[C@](O)(c2ccccc2)CN1C(=O)Nc1ccc(Cl)cc1
half-life [1]: 2.9 h | half-life [5]: 2.9 h | Vd [6]: 1.49 L/kg | clearance [7]: 6.73 mL/min/kg

CCO[C@]1(CC)C[C@H](C(=O)Nc2ccc(-n3ccccc3=O)cc2F)N(C(=O)Nc2ccc(Cl)cc2)C1
half-life [1]: 1.4 h

O=C(Nc1ccc(-n2ccccc2=O)cn1)[C@H]1C[C@](O)(c2ccccc2C(F)(F)F)CN1C(=O)Nc1ccc(Cl)cc1
Vd [2]: 0.393 L/kg | half-life [1]: 1.9 h | half-life [5]: 1 h | clearance [3]: 2.89 mL/min/kg

CC[C@@]1(O)C[C@H](C(=O)Nc2ccc(-n3ccccc3=O)cc2F)N(C(=O)Nc2ccc(Cl)cc2)C1
half-life [1]: 2.4 h

O=C(Nc1ccc(-n2ccccc2=O)cn1)[C@H]1C[C@](O)(c2ccc(F)c(F)c2)CN1C(=O)Nc1ccc(Cl)cc1
Vd [2]: 1.6 L/kg | half-life [1]: 2.1 h | half-life [5]: 2.1 h | clearance [3]: 13.1 mL/min/kg

Cc1cccc([C@@]2(O)C[C@H](C(=O)Nc3ccc(-n4ccccc4=O)cn3)N(C(=O)Nc3ccc(Cl)cc3)C2)c1
Vd [2]: 0.438 L/kg | half-life [1]: 1.4 h | clearance [3]: 6.78 mL/min/kg

CC[C@@]1(OC)C[C@H](C(=O)Nc2ccc(-n3ccccc3=O)cc2F)N(C(=O)Nc2ccc(Cl)cc2)C1
half-life [1]: 1.7 h

CO[C@@H]1C[C@H](C(=O)Nc2ccc(-n3ccccc3=O)cc2F)N(C(=O)Nc2ccc(Cl)cc2)C1 [ERIBAXABAN]
half-life [8]: 4.9 h | half-life [1]: 2.6 h | Vd [6]: 1.1 L/kg | half-life [4]: 2 h | clearance [7]: 12 mL/min/kg

Cc1ccccc1[C@@]1(O)C[C@H](C(=O)Nc2ccc(-n3ccccc3=O)cn2)N(C(=O)Nc2ccc(Cl)cc2)C1
Vd [2]: 0.468 L/kg | half-life [1]: 1.3 h | clearance [3]: 5.12 mL/min/kg

CO[C@]1(C)C[C@H](C(=O)Nc2ccc(-n3ccccc3=O)cc2F)N(C(=O)Nc2ccc(Cl)cc2)C1
half-life [1]: 1.7 h

CC[C@@]1(O)C[C@H](C(=O)Nc2ccc(-n3cccc(C)c3=O)cc2F)N(C(=O)Nc2ccc(Cl)cc2)C1
half-life [1]: 5.2 h

O=C(Nc1ccc(-n2ccccc2=O)cn1)[C@H]1C[C@](O)(c2ccc(F)cc2F)CN1C(=O)Nc1ccc(Cl)cc1
Vd [9]: 2 L/kg | bioavailability [10]: 24% | clearance [11]: 9.5 mL/min/kg | Tmax [12]: 2 h | Cmax [13]: 236 ng/mL | bioavailability [14]: 19% | clearance [15]: 2.1 mL/min/kg | AUC(0-inf) [16]: 1010 ng·h/mL | Vd [2]: 1.81 L/kg | half-life [1]: 3.3 h | half-life [5]: 7.3 h | Tmax [17]: 1.7 h | AUC(0-inf) [18]: 6450 ng·h/mL | AUC(0-inf) [19]: 978 ng·h/mL | AUC(0-inf) [20]: 4870 ng·h/mL | Cmax [21]: 397 ng/mL | half-life [22]: 12.6 h | clearance [3]: 7.64 mL/min/kg | Vd [23]: 2.4 L/kg | half-life [24]: 3.3 h

Cc1ccc([C@@]2(O)C[C@H](C(=O)Nc3ccc(-n4ccccc4=O)cn3)N(C(=O)Nc3ccc(Cl)cc3)C2)cc1
Vd [2]: 1.58 L/kg | half-life [1]: 1.8 h | clearance [3]: 10.3 mL/min/kg

From ChEMBL document CHEMBL1153922, “Exploration of 4,4-disubstituted pyrrolidine-1,2-dicarboxamides as potent, orally active Factor Xa inhibitors with extended duration of action” (Bioorg Med Chem, 2009)
